Test results from ChEMBL document CHEMBL1129335, “Synthesis and structure-activity relationships of 2-substituted D-tryptophan-containing peptidic endothelin receptor antagonists: importance of the C-2 substituent of the D-tryptophan residue for endothelin A and B receptor subtype selectivity” (J Med Chem, 1996).

Assays:
[1] = biological target: T1, Endothelin receptor type B (Sus scrofa, UniProt P35463); assay: Binding affinity towards endothelin B receptor in porcine cerebellum membranes; type: cell membranes, Membrane
T1 sequence (P35463 whole entry): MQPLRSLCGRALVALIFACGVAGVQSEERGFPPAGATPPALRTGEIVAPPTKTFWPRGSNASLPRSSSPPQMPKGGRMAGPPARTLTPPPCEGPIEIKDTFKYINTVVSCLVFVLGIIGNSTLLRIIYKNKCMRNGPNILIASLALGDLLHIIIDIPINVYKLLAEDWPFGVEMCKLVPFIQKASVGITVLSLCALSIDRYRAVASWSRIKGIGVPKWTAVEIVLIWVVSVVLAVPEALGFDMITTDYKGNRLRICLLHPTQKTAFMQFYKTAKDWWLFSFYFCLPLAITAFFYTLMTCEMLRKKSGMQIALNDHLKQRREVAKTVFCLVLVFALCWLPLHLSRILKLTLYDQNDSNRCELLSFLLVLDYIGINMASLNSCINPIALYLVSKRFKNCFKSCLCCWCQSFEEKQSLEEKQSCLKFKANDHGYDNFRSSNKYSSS
Summary of the method: (§1)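 Competitive binding in porcine membranes: aortic smooth muscle for ETA and cerebellum for ETB, run by a previously reported method. Variation was generally within 10%.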

Endothelin-1 receptor = biological target: T2, Endothelin-1 receptor (Sus scrofa, UniProt Q29010); assay: Binding affinity towards endothelin A receptor in porcine aortic smooth muscle membranes.; summary of the method: as §1
T2 sequence (Q29010 whole entry): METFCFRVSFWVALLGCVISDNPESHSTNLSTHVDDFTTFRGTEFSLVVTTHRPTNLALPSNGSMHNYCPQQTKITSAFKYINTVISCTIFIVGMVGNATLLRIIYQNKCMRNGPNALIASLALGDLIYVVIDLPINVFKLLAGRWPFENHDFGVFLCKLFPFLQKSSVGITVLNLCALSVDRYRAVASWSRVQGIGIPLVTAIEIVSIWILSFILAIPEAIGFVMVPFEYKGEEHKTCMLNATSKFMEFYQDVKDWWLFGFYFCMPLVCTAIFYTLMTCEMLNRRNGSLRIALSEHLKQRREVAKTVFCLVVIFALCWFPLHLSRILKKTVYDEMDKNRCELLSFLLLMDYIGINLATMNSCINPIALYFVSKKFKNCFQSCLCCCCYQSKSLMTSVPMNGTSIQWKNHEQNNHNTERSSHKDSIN

SMILES	IC50 [1] [nM]	IC50 (Endothelin-1 receptor) [nM]
CC(C)CC(NC(=O)N1[C@H](C)CCC[C@@H]1C)C(=O)N[C@H](Cc1c(Br)[nH]c2ccccc12)C(=O)NC(Cc1c[nH]c2ccccc12)C(=O)O (stereo partly specified)	1100	6.7
Cc1[nH]c2ccccc2c1C[C@@H](NC(=O)C(NC(=O)N1[C@H](C)CCC[C@@H]1C)C1CC1)C(=O)NC(Cc1c[nH]cn1)C(=O)O (stereo partly specified)	170	4.8
Cc1[nH]c2ccccc2c1C[C@H]1NC(=O)[C@H](CC(C)C)NC(=O)[C@@H](C(C)C)NC(=O)[C@@H]2CCCN2C(=O)[C@@H](CC(=O)O)NC1=O	870	51
CCCCCC[C@@H](NC(=O)[C@@H](Cc1c(Br)[nH]c2ccccc12)NC(=O)C(CC(C)C)NC(=O)N1[C@H](C)CCC[C@@H]1C)C(=O)O (stereo partly specified)	1900	110
CCCCC(NC(=O)[C@@H](Cc1c(C#N)[nH]c2ccccc12)NC(=O)C(NC(=O)N1[C@H](C)CCC[C@@H]1C)C(C)C(C)C)C(=O)O (stereo partly specified)	7.1	810
CCCCC(NC(=O)[C@@H](Cc1c(Cl)[nH]c2ccccc12)NC(=O)C(CCC)NC(=O)N1[C@H](C)CCC[C@@H]1C)C(=O)O (stereo partly specified)	7.9	20
CC(C)CC(NC(=O)N1[C@H](C)CCC[C@@H]1C)C(=O)N[C@H](Cc1c(Br)[nH]c2ccccc12)C(=O)NC(Cc1cnc[nH]1)C(=O)O (stereo partly specified)	76	3.8
CC(C)CC(NC(=O)[C@@H](Cc1c(Br)[nH]c2ccccc12)NC(=O)C(CC(C)C)NC(=O)N1[C@H](C)CCC[C@@H]1C)C(=O)O (stereo partly specified)	14	21
CCCCC(NC(=O)[C@@H](Cc1c(Br)[nH]c2ccccc12)NC(=O)C(CC(C)C)NC(=O)N1CCCCCCC1)C(=O)O (stereo partly specified)	26	27
CCCCC(NC(=O)[C@@H](Cc1c(Br)[nH]c2ccccc12)NC(=O)C(CC(C)C)NC(=O)N1CCCCC1C)C(=O)O (stereo partly specified)	34	8.1
Cc1[nH]c2ccccc2c1C[C@H]1NC(=O)[C@H](C2CC2)NC(=O)[C@@H](C(C)C)NC(=O)[C@@H]2CCCN2C(=O)[C@@H](CC(=O)O)NC1=O	270	8.1
Cc1[nH]c2ccccc2c1C[C@@H](NC(=O)C(CC(C)C)NC(=O)N1[C@H](C)CCC[C@@H]1C)C(=O)NC(Cc1c[nH]cn1)C(=O)O (stereo partly specified)	99	2.8
CCCCC(NC(=O)[C@@H](Cc1c(Br)[nH]c2ccccc12)NC(=O)C(CC(C)C)NC(=O)N1CCCCCC1)C(=O)O (stereo partly specified)	28	9.1
CCCCC(NC(=O)[C@@H](Cc1c(Cl)[nH]c2ccccc12)NC(=O)C(CC1CC1)NC(=O)N1[C@H](C)CCC[C@@H]1C)C(=O)O (stereo partly specified)	6.2	14
CCCCC(NC(=O)[C@@H](Cc1c(Br)[nH]c2ccccc12)NC(=O)C(CC(C)C)NC(=O)N1CCCC1)C(=O)O (stereo partly specified)	2700	160
CCCCC(NC(=O)[C@@H](Cc1c(Br)[nH]c2ccccc12)NC(=O)C(CC(C)C)NC(=O)N1CCCCC1)C(=O)O (stereo partly specified)	110	26
CSCCC(NC(=O)[C@@H](Cc1c(C)[nH]c2ccccc12)NC(=O)C(CC(C)C)NC(=O)N1[C@H](C)CCC[C@@H]1C)C(=O)O (stereo partly specified)	13	8
CCCCC(NC(=O)[C@@H](Cc1c(C)[nH]c2ccccc12)NC(=O)C(CC(C)C)NC(=O)N1[C@H](C)CCC[C@@H]1C)C(=O)O (stereo partly specified)	13	9.6

The next lines start with the values.

IC50 [1] [nM]	IC50 (Endothelin-1 receptor) [nM]	SMILES
4.6	51	CCCCC(NC(=O)[C@@H](Cc1c(Cl)[nH]c2ccccc12)NC(=O)C(NC(=O)N1[C@H](C)CCC[C@@H]1C)C(C)CC)C(=O)O (stereo partly specified)
6.1	9	CCCCC(NC(=O)[C@@H](Cc1c(Cl)[nH]c2ccccc12)NC(=O)C(CCCC)NC(=O)N1[C@H](C)CCC[C@@H]1C)C(=O)O (stereo partly specified)
1.9	2.4	CCCSCC(NC(=O)[C@@H](Cc1c(Br)[nH]c2ccccc12)NC(=O)C(CC(C)C)NC(=O)N1[C@H](C)CCC[C@@H]1C)C(=O)O (stereo partly specified)
5	180	CCCCC(NC(=O)[C@@H](Cc1c(CC)[nH]c2ccccc12)NC(=O)C(CC(C)C)NC(=O)N1[C@H](C)CCC[C@@H]1C)C(=O)O (stereo partly specified)
5.6	15	CCCCC(NC(=O)[C@@H](Cc1c(Cl)[nH]c2ccccc12)NC(=O)C(CC(C)C)NC(=O)N1[C@H](C)CCC[C@@H]1C)C(=O)O (stereo partly specified)
1.3	9.3	CCCCC(NC(=O)[C@@H](Cc1c(Cl)[nH]c2ccccc12)NC(=O)C(NC(=O)N1[C@H](C)CCC[C@@H]1C)C1CC1)C(=O)O (stereo partly specified)
2.1	9.2	CCCC(NC(=O)[C@@H](Cc1c(Br)[nH]c2ccccc12)NC(=O)C(CC(C)C)NC(=O)N1[C@H](C)CCC[C@@H]1C)C(=O)O (stereo partly specified)
2.9	5.7	CCCCC(NC(=O)[C@@H](Cc1c(C)[nH]c2ccccc12)NC(=O)C(NC(=O)N1[C@H](C)CCC[C@@H]1C)C1CC1)C(=O)O (stereo partly specified)
2.5	5.6	CCCCC(NC(=O)[C@@H](Cc1c(Br)[nH]c2ccccc12)NC(=O)C(CC(C)C)NC(=O)N1[C@H](C)CCC[C@@H]1C)C(=O)O (stereo partly specified)
1.6	470	CCCCC(NC(=O)[C@@H](Cc1c(C#N)[nH]c2ccccc12)NC(=O)C(CC(C)C)NC(=O)N1[C@H](C)CCC[C@@H]1C)C(=O)O (stereo partly specified)
2.7	46	CCCCC(NC(=O)[C@@H](Cc1c(Cl)[nH]c2ccccc12)NC(=O)C(NC(=O)N1[C@H](C)CCC[C@@H]1C)C1CCCC1)C(=O)O (stereo partly specified)
4.6	33	CCCCC(NC(=O)[C@@H](Cc1c(Cl)[nH]c2ccccc12)NC(=O)C(NC(=O)N1[C@H](C)CCC[C@@H]1C)C(C)C)C(=O)O (stereo partly specified)
5.6	3000	CCCC(NC(=O)[C@@H](Cc1c(C#N)[nH]c2ccccc12)NC(=O)C(NC(=O)N1[C@H](C)CCC[C@@H]1C)C(C)C)C(=O)O (stereo partly specified)
4.5	2.2	CSCCC(NC(=O)[C@@H](Cc1c(Br)[nH]c2ccccc12)NC(=O)C(CC(C)C)NC(=O)N1[C@H](C)CCC[C@@H]1C)C(=O)O (stereo partly specified)
4.2	9.8	C=CCC(NC(=O)[C@@H](Cc1c(Br)[nH]c2ccccc12)NC(=O)C(CC(C)C)NC(=O)N1[C@H](C)CCC[C@@H]1C)C(=O)O (stereo partly specified)
